Experimental data as given in ChEMBL document CHEMBL2074217, “Differences in the transport of the antiepileptic drugs phenytoin, levetiracetam and carbamazepine by human and mouse P-glycoprotein” (Neuropharmacology, 2006).

How the values were obtained:
Type in all cases: functional, cell-based
[1] = biological target: T1, ATP-dependent translocase ABCB1 (Mus musculus, UniProt P21447); test: TP_TRANSPORTER: transcellular transport in mdr1a-expressing LLC-PK1 cells; conditions: pig
Method in brief: (§1)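 Polarized monolayers of LLC-PK1 pig kidney cells transfected with human MDR1, mouse mdr1a or mouse mdr1b cDNA, paired with wildtype LLC-PK1 monolayers. Directional transport across the monolayer was expressed as a transport ratio. The Pgp inhibitor PSC833 was used to test whether transport was Pgp-specific. Cyclosporin A served as the positive-control Pgp substrate.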

[2] = biological target: T2, ATP-dependent translocase ABCB1 (Homo sapiens, UniProt P08183); test: TP_TRANSPORTER: transcellular transport in MDR1-expressing LLC-PK1 cells; conditions: pig; method in brief: as §1
[3] = biological target: ATP-dependent translocase ABCB1 (Mus musculus, UniProt P06795); test: TP_TRANSPORTER: transcellular transport in mdr1b-expressing LLC-PK1 cells; conditions: pig; method in brief: as §1
[4] = biological target: ATP-binding cassette sub-family C member 2 (Homo sapiens, UniProt Q92887); test: TP_TRANSPORTER: transcellular transport in MRP2-expressing MDCKII cells; conditions: dog, mdck-ii
Method in brief: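 Directional transcellular transport was measured across polarized MDCKII monolayers transfected with human MRP2 cDNA and compared with wildtype MDCKII cells. Vinblastine served as the reference MRP2 substrate. The read-out was the transport ratio (TR).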

[5] = biological target: T2, ATP-dependent translocase ABCB1; test: TP_TRANSPORTER: inhibition of cyclosporin A transcellular transport by tariquidar at a concentration of 0.2uM in MDR1-expressing MDCKII cells; conditions: dog, mdck-ii
[6] = biological target: T2, ATP-dependent translocase ABCB1; test: TP_TRANSPORTER: inhibition of cyclosporin A transcellular transport by carbamazapine 224 uM in MDR1-expressing LLC-PK1 cells; conditions: pig, llc-pk1, 224 µM
[7] = biological target: T1, ATP-dependent translocase ABCB1; test: TP_TRANSPORTER: inhibition of cyclosporin A transcellular transport by carbamazepine at a concentration of 224uM in mdr1a-expressing LLC-PK1 cells; conditions: pig, llc-pk1, 224 µM
[8] = biological target: T2, ATP-dependent translocase ABCB1; test: TP_TRANSPORTER: inhibition of cyclosporin A transcellular transport by PSC833 at a concentration of 30uM in MDR1-expressing MDCKII cells; conditions: dog, mdck-ii
[9] = biological target: T1, ATP-dependent translocase ABCB1; test: TP_TRANSPORTER: inhibition of phenytoin transcellular transport by PSC833 at a concentration of 30uM in mdr1a-expressing LLC-PK1 cells; conditions: pig, llc-pk1, 30 µM
[10] = biological target: T1, ATP-dependent translocase ABCB1; test: TP_TRANSPORTER: inhibition of levetiracetam transcellular transport by PSC833 at a concentration of 30uM in mdr1a-expressing LLC-PK1 cells; conditions: pig, llc-pk1, 30 µM
[11] = biological target: T1, ATP-dependent translocase ABCB1; test: TP_TRANSPORTER: inhibition of cyclosporin A transcellular transport by PSC833 at a concentration of 30uM in mdr1a-expressing LLC-PK1 cells; conditions: pig, llc-pk1, 30 µM

T1 sequence (P21447 whole entry): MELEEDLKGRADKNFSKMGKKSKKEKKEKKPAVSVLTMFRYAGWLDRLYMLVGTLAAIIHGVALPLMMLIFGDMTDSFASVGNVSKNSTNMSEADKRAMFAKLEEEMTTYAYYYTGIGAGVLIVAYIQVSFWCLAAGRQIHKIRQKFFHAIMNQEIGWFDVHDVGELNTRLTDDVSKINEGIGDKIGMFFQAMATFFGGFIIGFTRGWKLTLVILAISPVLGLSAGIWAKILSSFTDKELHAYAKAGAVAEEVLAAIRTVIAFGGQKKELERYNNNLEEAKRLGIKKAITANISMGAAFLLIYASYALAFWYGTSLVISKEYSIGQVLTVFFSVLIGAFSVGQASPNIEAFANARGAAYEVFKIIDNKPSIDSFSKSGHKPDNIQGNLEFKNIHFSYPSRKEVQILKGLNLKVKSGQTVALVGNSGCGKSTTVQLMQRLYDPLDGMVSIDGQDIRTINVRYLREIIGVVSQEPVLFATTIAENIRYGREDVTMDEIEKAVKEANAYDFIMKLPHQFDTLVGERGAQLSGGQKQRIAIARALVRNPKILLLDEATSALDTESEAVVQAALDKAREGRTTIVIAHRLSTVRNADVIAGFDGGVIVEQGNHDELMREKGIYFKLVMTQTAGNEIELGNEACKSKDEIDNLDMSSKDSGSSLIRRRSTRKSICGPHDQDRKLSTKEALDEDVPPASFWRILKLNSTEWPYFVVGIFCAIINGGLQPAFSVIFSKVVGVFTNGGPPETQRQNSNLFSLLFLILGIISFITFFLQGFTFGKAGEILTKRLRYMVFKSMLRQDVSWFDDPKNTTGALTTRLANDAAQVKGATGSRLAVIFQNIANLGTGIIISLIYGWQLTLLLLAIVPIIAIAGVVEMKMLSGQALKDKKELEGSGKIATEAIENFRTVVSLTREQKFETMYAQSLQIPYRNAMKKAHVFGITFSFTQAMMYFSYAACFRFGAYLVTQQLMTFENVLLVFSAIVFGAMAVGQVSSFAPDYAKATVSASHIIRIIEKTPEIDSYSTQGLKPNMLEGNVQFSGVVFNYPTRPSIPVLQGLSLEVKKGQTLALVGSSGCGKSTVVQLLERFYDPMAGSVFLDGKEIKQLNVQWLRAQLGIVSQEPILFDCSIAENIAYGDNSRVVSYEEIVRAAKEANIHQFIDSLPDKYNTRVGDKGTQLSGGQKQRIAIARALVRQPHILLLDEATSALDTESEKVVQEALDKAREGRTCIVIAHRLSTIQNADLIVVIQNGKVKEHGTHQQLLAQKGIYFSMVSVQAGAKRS
Chain of ATP-dependent translocase ABCB1 (Mus musculus, UniProt P06795) (P06795 whole entry): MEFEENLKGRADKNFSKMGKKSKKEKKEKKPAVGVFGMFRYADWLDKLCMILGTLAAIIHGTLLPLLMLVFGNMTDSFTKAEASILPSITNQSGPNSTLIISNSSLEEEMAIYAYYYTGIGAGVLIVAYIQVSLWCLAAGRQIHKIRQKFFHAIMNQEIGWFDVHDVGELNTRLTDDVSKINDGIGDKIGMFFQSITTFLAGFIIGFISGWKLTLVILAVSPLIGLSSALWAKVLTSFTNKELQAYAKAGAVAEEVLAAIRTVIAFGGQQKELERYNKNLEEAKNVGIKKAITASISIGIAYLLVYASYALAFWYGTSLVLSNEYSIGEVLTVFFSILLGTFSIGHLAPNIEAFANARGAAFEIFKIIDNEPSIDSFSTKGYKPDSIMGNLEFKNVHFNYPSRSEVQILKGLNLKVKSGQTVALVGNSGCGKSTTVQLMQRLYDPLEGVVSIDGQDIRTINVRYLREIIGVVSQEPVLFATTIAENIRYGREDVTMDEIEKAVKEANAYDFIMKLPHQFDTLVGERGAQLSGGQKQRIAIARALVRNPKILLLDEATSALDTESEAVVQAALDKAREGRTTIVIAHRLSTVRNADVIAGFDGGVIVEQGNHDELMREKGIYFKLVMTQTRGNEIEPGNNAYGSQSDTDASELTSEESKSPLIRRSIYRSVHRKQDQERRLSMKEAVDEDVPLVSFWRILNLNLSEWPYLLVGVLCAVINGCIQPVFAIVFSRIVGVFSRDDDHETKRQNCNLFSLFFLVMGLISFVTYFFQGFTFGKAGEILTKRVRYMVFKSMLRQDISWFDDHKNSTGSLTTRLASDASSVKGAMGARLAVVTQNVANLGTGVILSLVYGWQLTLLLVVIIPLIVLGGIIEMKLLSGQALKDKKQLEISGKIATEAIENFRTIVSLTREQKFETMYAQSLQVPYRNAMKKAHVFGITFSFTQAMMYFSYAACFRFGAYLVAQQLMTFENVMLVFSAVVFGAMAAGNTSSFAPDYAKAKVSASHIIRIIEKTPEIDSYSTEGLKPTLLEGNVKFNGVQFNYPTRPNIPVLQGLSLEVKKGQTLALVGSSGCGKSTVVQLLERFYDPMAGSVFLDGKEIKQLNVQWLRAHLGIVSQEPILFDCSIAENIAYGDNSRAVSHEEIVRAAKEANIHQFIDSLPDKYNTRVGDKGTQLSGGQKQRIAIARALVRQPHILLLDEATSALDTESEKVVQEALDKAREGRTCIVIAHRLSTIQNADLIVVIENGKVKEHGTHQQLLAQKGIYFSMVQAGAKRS
Chain of ATP-binding cassette sub-family C member 2 (Q92887 whole entry): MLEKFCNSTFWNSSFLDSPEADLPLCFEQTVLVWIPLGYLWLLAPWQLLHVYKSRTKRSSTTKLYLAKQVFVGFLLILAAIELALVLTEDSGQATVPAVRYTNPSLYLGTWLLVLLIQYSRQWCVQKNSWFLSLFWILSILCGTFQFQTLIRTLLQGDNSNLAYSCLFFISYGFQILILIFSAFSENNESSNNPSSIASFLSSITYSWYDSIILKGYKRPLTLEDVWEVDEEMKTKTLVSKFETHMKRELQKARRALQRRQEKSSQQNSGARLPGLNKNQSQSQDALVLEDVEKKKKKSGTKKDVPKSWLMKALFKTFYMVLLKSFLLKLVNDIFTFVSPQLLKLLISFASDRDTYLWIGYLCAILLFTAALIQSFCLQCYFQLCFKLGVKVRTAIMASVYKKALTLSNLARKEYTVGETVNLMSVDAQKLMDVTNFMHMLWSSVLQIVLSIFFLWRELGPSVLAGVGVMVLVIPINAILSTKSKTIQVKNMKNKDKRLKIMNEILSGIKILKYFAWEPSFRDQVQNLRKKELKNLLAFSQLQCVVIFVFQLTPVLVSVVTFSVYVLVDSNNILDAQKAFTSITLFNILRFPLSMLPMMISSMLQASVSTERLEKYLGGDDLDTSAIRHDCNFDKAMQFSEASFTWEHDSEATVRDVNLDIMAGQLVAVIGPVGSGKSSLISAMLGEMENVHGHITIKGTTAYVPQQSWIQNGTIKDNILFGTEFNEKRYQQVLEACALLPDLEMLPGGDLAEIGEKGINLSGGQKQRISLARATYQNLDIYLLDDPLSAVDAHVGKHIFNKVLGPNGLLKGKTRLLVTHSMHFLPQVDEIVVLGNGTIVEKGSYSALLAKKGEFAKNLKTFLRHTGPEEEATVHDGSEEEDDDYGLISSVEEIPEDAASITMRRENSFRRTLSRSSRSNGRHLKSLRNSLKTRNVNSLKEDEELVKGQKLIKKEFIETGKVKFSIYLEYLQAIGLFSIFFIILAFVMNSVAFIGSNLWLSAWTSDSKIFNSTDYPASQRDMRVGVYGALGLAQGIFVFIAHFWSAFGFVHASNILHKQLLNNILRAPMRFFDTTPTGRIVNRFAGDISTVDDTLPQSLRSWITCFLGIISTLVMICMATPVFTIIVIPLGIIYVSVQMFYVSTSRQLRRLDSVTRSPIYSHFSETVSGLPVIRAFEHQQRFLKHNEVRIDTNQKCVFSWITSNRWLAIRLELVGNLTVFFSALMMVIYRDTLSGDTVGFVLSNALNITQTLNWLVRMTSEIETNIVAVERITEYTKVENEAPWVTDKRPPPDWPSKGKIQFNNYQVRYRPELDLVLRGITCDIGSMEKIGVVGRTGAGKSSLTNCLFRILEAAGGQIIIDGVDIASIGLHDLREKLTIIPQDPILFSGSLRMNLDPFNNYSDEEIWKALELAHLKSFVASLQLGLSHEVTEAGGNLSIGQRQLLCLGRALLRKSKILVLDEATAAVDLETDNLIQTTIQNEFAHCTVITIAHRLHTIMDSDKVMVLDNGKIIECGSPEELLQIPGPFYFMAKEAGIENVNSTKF

Row | SMILES | Activity [1] | Activity [2] | Activity [3] | Activity [4] | other results
1 | CC[C@@H](C(N)=O)N1CCCC1=O | substrate [+] | is not a substrate [-] | is not a substrate [-] | is not a substrate [-] | 
2 | COc1cc2c(cc1OC)CN(CCc1ccc(NC(=O)c3cc(OC)c(OC)cc3NC(=O)c3cnc4ccccc4c3)cc1)CC2 |  |  |  |  | Activity [5]: inhibitor [+]
3 | NC(=O)N1c2ccccc2C=Cc2ccccc21 [CARBAMAZEPINE] | is not a substrate [-] | is not a substrate [-] | is not a substrate [-] |  | Activity [6]: is not a inhibitor [-]; Activity [7]: is not an inhibitor [-]
4 | O=C1NC(=O)C(c2ccccc2)(c2ccccc2)N1 [PHENYTOIN] | substrate [+] | is not a substrate [-] | is not a substrate [-] | substrate [+] | 
5 | C/C=C/C[C@@H](C)C(=O)[C@H]1C(=O)N[C@@H](C(C)C)C(=O)N(C)CC(=O)N(C)[C@@H](CC(C)C)C(=O)N[C@@H](C(C)C)C(=O)N(C)[C@@H](CC(C)C)C(=O)N[C@@H](C)C(=O)N[C@H](C)C(=O)N(C)[C@@H](CC(C)C)C(=O)N(C)[C@@H](CC(C)C)C(=O)N(C)[C@@H](C(C)C)C(=O)N1C [VALSPODAR] |  |  |  |  | Activity [8]: inhibitor [+]; Activity [9]: inhibitor [+]; Activity [10]: inhibitor [+]; Activity [11]: inhibitor [+]
6 | CC[C@]1(O)C[C@@H]2CN(CCc3c([nH]c4ccccc34)[C@@](C(=O)OC)(c3cc4c(cc3OC)N(C)[C@H]3[C@@](O)(C(=O)OC)[C@H](OC(C)=O)[C@]5(CC)C=CCN6CC[C@]43[C@@H]65)C2)C1 [VINBLASTINE] |  |  |  | substrate [+] | 
